# Measurements published in ChEMBL document CHEMBL4014308, “Amphiphilic Tobramycin-Lysine Conjugates Sensitize Multidrug Resistant Gram-Negative Bacteria to Rifampicin and Minocycline” (J Med Chem, 2017).
# Active and inactive are the calls of the source. The calls are words filed in the database; no cut-off is given here.
# Experiments:
# [1] = tested on: Staphylococcus aureus; experiment: Antibacterial activity against Staphylococcus aureus ATCC 29213 after 18 hrs by microtiter dilution assay; format: functional; conditions: ATCC 29213, 18 h
# Method in brief: (§1)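 Broth microdilution following CLSI guidelines. An overnight culture was adjusted to 0.5 McFarland in saline, then diluted 1:50 in Mueller-Hinton broth. This inoculum was added in equal volume to 2-fold serial dilutions of agent in MHB and incubated 18 h at 37 °C. MIC was the lowest concentration with no visible growth.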
# [2] = tested on: Pseudomonas aeruginosa; experiment: Potentiation of minocycline-induced antibacterial activity against multidrug/extremely drug-resistant/colistin-susceptible Pseudomonas aeruginosa isolate P264-104354 at 4 ug/ml after 18 hrs by checkerboard assay; format: functional
# Method in brief: (§2)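 Checkerboard in Mueller-Hinton broth: antibiotic serially diluted along one axis and adjuvant along the other (10 × 7 matrix). Inoculum from a 0.5 McFarland saline suspension diluted 1:50 in MHB; 18 h at 37 °C, then plate read. MIC is the lowest concentration with no growth. FIC of each agent is its concentration in a no-growth well divided by its MIC alone; FIC index is the sum of both. FIC index ≤0.5 counts as synergy.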
# [3] = tested on: Pseudomonas aeruginosa; experiment: Potentiation of colistin-induced antibacterial activity against Pseudomonas aeruginosa PAO1 at 4 ug/ml after 18 hrs by checkerboard assay; format: functional; method in brief: as §2
# [4] = tested on: Pseudomonas aeruginosa; experiment: Induction of outer membrane permeabilization in Pseudomonas aeruginosa PAO1 at 32 ug/ml after 30 mins by CFDASE staining based fluorescence assay; format: functional
# Method in brief: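 Log-phase PAO1 washed in PBS, brought to OD600 0.5 and loaded with 100 µM CFDASE for 30 min at 37 °C, then washed. Cells were exposed to agent for 30 min at 37 °C and supernatant fluorescence read at 488/520 nm. Untreated cells were subtracted; 1% Triton X-100 served as positive control.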
# [5] = Cytotoxicity against human DU145 cells assessed as cell viability at 20 uM after 48 hrs by MTS assay relative to control; format: cell-based, DU-145; conditions: read-out: Activity
# Method in brief: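 DU145 and JIMT-1 grown in DMEM with 10% FBS and penicillin/streptomycin at 37 °C, 5% CO2. 7500–9000 cells/well were seeded for 24 h, then treated at 2.5–30 µM (final) for 48 h. MTS reagent (20% v/v) added for 4 h and OD read at 490 nm after blank subtraction; viability expressed relative to vehicle control.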
# [6] = tested on: Pseudomonas aeruginosa; experiment: Potentiation of minocycline-induced antibacterial activity against multidrug/extremely drug-resistant/colistin-resistant Pseudomonas aeruginosa isolate 91433 assessed as fold reduction in minocycline MIC at 4 ug/ml after 18 hrs by checkerboard assay relative to control; format: functional
# Method in brief: (§3)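 Checkerboard in Mueller-Hinton broth, 10 × 7 matrix, with the adjuvant held at 4 µg/mL. Inoculum from a 0.5 McFarland suspension diluted 1:50; 18 h at 37 °C. Antibiotic MIC (lowest concentration with no growth) with adjuvant is compared with the antibiotic MIC alone, giving a fold reduction.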
# [7] = tested on: Enterobacter cloacae; experiment: Synergistic antibacterial activity against multidrug-resistant Enterobacter cloacae 117029 after 18 hrs in presence of minocycline by checkerboard assay; format: functional; conditions: Enterobacter cloacae, 117029, 18 h
# Method in brief: (§4)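 Checkerboard in MHB with a 10 × 7 matrix: antibiotic serially diluted along one axis, adjuvant along the other. Inoculum was a 1:50 dilution of a 0.5 McFarland suspension, incubated 18 h at 37 °C and read on a plate reader. Each FIC is the concentration in a no-growth well divided by the MIC alone; FIC index is their sum, with ≤0.5 taken as synergy.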
# [8] = Ratio of cytotoxic concentration against human DU145 cells to synergistic concentration for Pseudomonas aeruginosa PAO1 in presence of rifampicin
# [9] = tested on: Enterococcus faecalis; experiment: Antibacterial activity against Enterococcus faecalis ATCC 29212 after 18 hrs by microtiter dilution assay; format: functional; conditions: ATCC 29212, 18 h
# Method in brief: (§5)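 Broth microdilution per CLSI. Overnight culture adjusted to 0.5 McFarland in saline, diluted 1:50 in Mueller-Hinton broth, and added to an equal volume of 2-fold serial compound dilutions in MHB. Incubated 18 h at 37 °C. MIC taken as the lowest concentration with no visible growth.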
# [10] = tested on: Staphylococcus epidermidis; experiment: Antibacterial activity against methicillin-resistant Staphylococcus epidermidis isolate CAN-ICU 61589 after 18 hrs by microtiter dilution assay; format: functional; conditions: isolate CAN-ICU 61589, 18 h; method in brief: as §1
# [11] = tested on: Pseudomonas aeruginosa; experiment: Potentiation of rifampicin-induced bactericidal activity against Pseudomonas aeruginosa PAO1 at 0.125 times antibacterial MIC after 90 mins; format: functional
# Method in brief: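 Combination time-kill in PAO1 (LB, 37 °C). Aliquots taken at 0–360 min, serially diluted in PBS, plated on LB agar, and CFU counted after 20 h at 37 °C.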
# [12] = tested on: Acinetobacter baumannii; experiment: Synergistic antibacterial activity against multidrug-resistant Acinetobacter baumannii AB030 after 18 hrs in presence of rifampicin by checkerboard assay; format: functional; conditions: AB030, 18 h; method in brief: as §4
# [13] = tested on: Pseudomonas aeruginosa; experiment: Antibacterial activity against Pseudomonas aeruginosa ATCC 27853 after 18 hrs by microtiter dilution assay; format: functional; conditions: ATCC 27853, 18 h; method in brief: as §5
# [14] = tested on: Pseudomonas aeruginosa; experiment: Potentiation of amikacin-induced antibacterial activity against Pseudomonas aeruginosa PAO1 at 4 ug/ml after 18 hrs by checkerboard assay; format: functional; method in brief: as §2
# [15] = tested on: Acinetobacter baumannii; experiment: Synergistic antibacterial activity against multidrug-resistant Acinetobacter baumannii AB027 after 18 hrs in presence of rifampicin by checkerboard assay; format: functional; conditions: AB027, 18 h; method in brief: as §4
# [16] = Toxicity in Galleria mellonella assessed as survival rate at 200 mg/kg for 4 days relative to control; format: organism-based; conditions: in vivo
# Method in brief: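 Galleria mellonella larvae, about 250 mg each, were used within 7 days of delivery. Compound alone was injected at 100 and 200 mg/kg with no bacterial challenge, ten larvae per group. Larvae were kept at 37 °C and survival was scored over 96 h.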
# [17] = tested on: Pseudomonas aeruginosa; experiment: Potentiation of trimethoprim-induced antibacterial activity against Pseudomonas aeruginosa PAO1 at 4 ug/ml after 18 hrs by checkerboard assay; format: functional
# Method in brief: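 Checkerboard broth microdilution in MHB: antibiotic serially diluted along one axis, adjuvant along the other (10 × 7 matrix). Inoculum from 0.5 McFarland saline suspension diluted 1:50 in MHB; 18 h at 37 °C. MIC taken as lowest concentration with no growth. FIC per agent = combination MIC/MIC alone; FIC index = sum (≤0.5 synergy).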
# [18] = tested on: Pseudomonas aeruginosa; experiment: Potentiation of rifampicin-induced antibacterial activity against multidrug/extremely drug-resistant/colistin-susceptible Pseudomonas aeruginosa isolate 100036 at 4 ug/ml after 18 hrs by checkerboard assay; format: functional; method in brief: as §2
# [19] = tested on: Pseudomonas aeruginosa; experiment: Potentiation of minocycline-induced antibacterial activity against Pseudomonas aeruginosa PAO1 at 4 ug/ml after 18 hrs by checkerboard assay; format: functional; method in brief: as §2
# [20] = tested on: Pseudomonas aeruginosa; experiment: Potentiation of minocycline-induced antibacterial activity against multidrug/extremely drug-resistant/colistin-susceptible Pseudomonas aeruginosa isolate P264-104354 assessed as fold reduction in minocycline MIC at 4 ug/ml after 18 hrs by checkerboard assay relative to control; format: functional; method in brief: as §3
# [21] = tested on: Acinetobacter baumannii; experiment: Antibacterial activity against Acinetobacter baumannii isolate CAN-ICU 63169 after 18 hrs by microtiter dilution assay; format: functional; conditions: isolate CAN-ICU 63169, 18 h; method in brief: as §5
# [22] = tested on: Pseudomonas aeruginosa; experiment: Potentiation of rifampicin-induced antibacterial activity against multidrug/extremely drug-resistant/colistin-susceptible Pseudomonas aeruginosa isolate 100036 assessed as fold reduction in rifampicin MIC at 4 ug/ml after 18 hrs by checkerboard assay relative to control; format: functional; method in brief: as §3
smiles,measurement,setting,value
Cl.Cl.Cl.Cl.Cl.Cl.Cl.NCCCC[C@H](N)C(=O)N(CCCCCCCCCCCCO[C@@H]1[C@@H](O[C@H]2O[C@H](CO)[C@@H](O)[C@H](N)[C@H]2O)[C@H](N)C[C@H](N)[C@H]1O[C@H]1O[C@H](CN)[C@@H](O)C[C@H]1N)Cc1c2ccccc2c(Cl)c2ccccc12,MIC,[1],8 µg/mL
same,fractional inhibitory concentration index (FICI),[2],0.079
same,fractional inhibitory concentration index (FICI),[3],1.031
same,Activity,[4],Active
same,"viability at 48 h, 20 µM",[5],> 50%
same,fold change (FC),[6],128
same,MIC,[7],8 µg/mL
same,Ratio,[8],6
same,MIC,[9],16 µg/mL
same,MIC,[10],4 µg/mL
same,Activity,[11],Active
same,MIC,[12],8 µg/mL
same,MIC,[13],32 µg/mL
same,fractional inhibitory concentration index (FICI),[14],1.063
same,MIC,[15],8 µg/mL
same,survival at 96 h,[16],100%
same,fractional inhibitory concentration index (FICI),[17],0.126
same,fractional inhibitory concentration index (FICI),[18],0.079
same,fractional inhibitory concentration index (FICI),[19],0.094
same,fold change (FC),[20],128
same,MIC,[21],128 µg/mL
same,fold change (FC),[22],128
